Source: ChEMBL document CHEMBL2417527, “Prenylated and geranylated flavonoids increase production of reactive oxygen species in mouse macrophages but inhibit the inflammatory response” (J Nat Prod, 2013)
Calls of active or inactive are those of the source. The rule behind the calls is not given here.

Columns and labels:
J774.A1 [1] = assay: Induction of ROS production in LPS-stimulated mouse J774A1 cells at 0.25 to 1.25 uM after 24 hrs by flow cytometry; format: functional, cell-based
Method in brief: (§1)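 Macrophages in serum-free DMEM were pretreated with compound (0.25 or 1.25 μM) for 1 h. E. coli 0111:B4 LPS (1 μg/mL) was then added for 24 h, with DCFH2-DA added 30 min before the end. DCF fluorescence was measured by flow cytometry (ex 488/em 525 nm). Results were compared with cells given vehicle plus LPS.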

J774.A1 [2] = assay: Induction of ROS production in LPS-stimulated mouse J774A1 cells at 1.25 uM after 30 mins by flow cytometry relative to control; format: functional
J774.A1 [3] = assay: Induction of ROS production in mouse J774A1 cells at 0.25 uM after 30 mins by flow cytometry relative to control; format: functional
Method in brief: (§2)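 Cells were grown to 80–90% confluence and switched to serum-free DMEM. They were loaded with 10 μM DCFH2-DA for 1 h, and compound (0.25 or 1.25 μM, 0.1% DMSO) was added for the final 30 min. Cells were washed, scraped off in PBS/lidocaine, and DCF was measured by flow cytometry (ex 488/em 525 nm). Results were compared with vehicle-treated cells; mean ± SE of four experiments.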

J774.A1 [4] = assay: Induction of ROS production in mouse J774A1 cells at 1.25 uM after 30 mins by flow cytometry relative to control; format: functional; method in brief: as §2
[5] = Antioxidant activity assessed as hypochlorous acid scavenging activity by fluorescence assay; format: functional
Method in brief: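 Oxidation of dihydrorhodamine 123 to rhodamine was followed. Final concentrations were 100 mM phosphate buffer (pH 7.4), compound in methanol at 0.625–100 μM, 5 μM DHR and 5 μM HClO. Fluorescence (ex 485, em 528 nm) was read at 37 °C immediately after mixing. Five independent experiments were run, each in triplicate.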

[6] = Antioxidant activity assessed as hydrogen peroxide radical scavenging activity by chemiluminescence method; format: functional
Method in brief: (§3)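 Lucigenin chemiluminescence was used. Each reaction contained 50 mM Tris-HCl (pH 7.4), compound in DMSO at 125–1000 μM, 800 μM lucigenin and 1% (v/v) H2O2. Luminescence was read at 37 °C immediately after mixing. Five independent experiments were run, each in triplicate.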

[7] = Antioxidant activity assessed as NADH/phenazine methosulfate generated superoxide anion scavenging after 2 mins by NBT reduction assay; format: functional
Method in brief: (§4)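 Superoxide was generated by NADH/PMS. Final concentrations were 19 mM phosphate buffer (pH 7.4), compound in DMSO at 12.5–1000 μM, 166 μM NADH, 43.3 μM NBT and 2.7 μM PMS. NBT reduction to diformazan was read as absorbance at 560 nm after 2 min of mixing at room temperature. Five independent experiments were run, each in triplicate.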

J774.A1 [8] = assay: Reduction of LPS-induced COX2 expression in mouse J774A1 cells at 1.25 uM pretreated 1 hr before LPS challenge measured after 24 hrs; format: functional, cell-based
Method in brief: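 Macrophages were pretreated with 1.25 μM compound for 1 h, then stimulated with 1 μg/mL LPS for 24 h. Lysates (40 μg protein) were run on 12% gels and blotted to PVDF. COX-2 was detected with antibody at 1:500 and normalized to β-actin by densitometry. Four independent experiments.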

J774.A1 [9] = assay: Induction of ROS production in mouse J774A1 cells at 1.25 uM after 24 hrs by flow cytometry relative to control
J774.A1 [10] = assay: Effect on ROS production in LPS-stimulated mouse J774A1 cells at 0.25 to 1.25 uM after 30 mins by flow cytometry; format: functional, cell-based
J774.A1 [11] = assay: Induction of ROS production in mouse J774A1 cells at 0.25 to 1.25 uM after 30 mins by flow cytometry relative to control; format: functional; method in brief: as §2
[12] = Antioxidant activity assessed as hydrogen peroxide radical scavenging activity at 1 mM by chemiluminescence method; format: functional; method in brief: as §3
[13] = Antioxidant activity assessed as NADH/phenazine methosulfate generated superoxide anion scavenging at 1 mM after 2 mins by NBT reduction assay; format: functional; method in brief: as §4
J774.A1 [14] = assay: Reduction of ROS production in LPS-stimulated mouse J774A1 cells at 0.25 to 1.25 uM after 24 hrs by flow cytometry; format: functional, cell-based; method in brief: as §1
J774.A1 [15] = assay: Reduction of ROS production in LPS-stimulated mouse J774A1 cells at 0.25 to 1.25 uM after 30 mins by flow cytometry; format: functional, cell-based

| IC50 [5] | IC50 [6] | IC50 [7] | Compound | Activity (J774.A1 [1]) | fold change (FC) (J774.A1 [2]) | fold change (FC) (J774.A1 [3]) | fold change (FC) (J774.A1 [4]) | Activity (J774.A1 [8]) | fold change (FC) (J774.A1 [9]) | Activity (J774.A1 [10]) | fold change (FC) (J774.A1 [11]) | Activity [12] | Activity [13] | Activity (J774.A1 [14]) | Activity (J774.A1 [15]) |
| --- | --- | --- | --- | --- | --- | --- | --- | --- | --- | --- | --- | --- | --- | --- | --- |
| 1.8 µM | 641 µM | 219 µM | CC(C)=CCc1c(-c2ccc(O)cc2O)oc2cc3c(c(O)c2c1=O)C=CC(C)(C)O3 [CUDRAFLAVONE B] | Active | 1.71 | 2.13 | 3.12 | inactive | 2 |  |  |  |  |  |  |
| 2.3 µM | 554 µM | 41.2 µM | CC(C)=CCC/C(C)=C/Cc1c(O)cc2c(c1O)C(=O)C[C@@H](c1ccc(O)c(O)c1)O2 [NYMPHAEOL A] |  |  |  |  | Active | 0.79 | inactive | 0.95 |  |  |  |  |
| 31 µM | > 1000 µM | > 1000 µM | CC(C)=CCc1c2c(c3occ(-c4ccc(O)cc4)c(=O)c3c1O)C=CC(C)(C)O2 [OSAJIN] | Active | 1.59 |  |  |  |  |  | 0.95 | 17% | 39% |  |  |
| 9.1 µM | 899 µM | 73.3 µM | CC(C)=CCc1c2c(c3occ(-c4ccc(O)c(O)c4)c(=O)c3c1O)C=CC(C)(C)O2 [POMIFERIN] |  |  |  |  |  |  |  | 0.95 |  |  | Active | Active |
